Data on 18 molecules can be found in PubChem BioAssay.

Test [1] in a line: reduced viability of SK-BR-3 breast cancer cells – cell-based, 24 h, human, pilot screen (AID 572;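 active means viability at or below 10% of carrier control in both of two separate runs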;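 further: compound exposure lasted between 18 and 24 h rather than exactly 24 h; 100% = carrier-treated control wells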). The note with it: SK-BR-3 viability, CellTiter-Glo luminescence, at 10 µM, stronger effect = lower value.
Test [2] can be described thus: HUVEC growth inhibition – cell-based, human, primary screen (AID 575).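 Further: 100% = median of untreated cell wells with 0.1% DMSO on each plate.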 The note with it: HUVEC proliferation, CellTiter-Glo luminescence, 72 h; at 10 µM; stronger effect = lower value. An outline of the steps: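 system = HUVEC primary cells | amount = 1250 cells/well | buffer or medium = supplemented EBM, 2% fetal bovine serum | dosing = single-point 10 µM, DMSO 0.1% final | times = 72 h compound incubation | detection = CTG luminescence | read-out = % viability relative to median vehicle-well signal on each plate | control set = vehicle and MePR control wells | format = collagen-coated 384-well format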
(In ATP-based viability assays light output follows the ATP content of the culture.)

Test [3] can be described thus: H69AR cell proliferation blockers – human, duplicate replicates, primary screen (AID 580;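 active means viability at or under a set limit in both replicates, limit being median viability minus 3 SD, cut at about 48% in these data, passing the limit was not always enough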;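 further: 100% = mean luminescence of untreated wells and 0% = no signal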). Particulars: H69AR lung tumor cells viability, ATP luminescence, 72 h; at 10 µM; stronger effect = lower value.
Test [4] in a line: MRP1 drug-resistance reversers in H69AR cells – cell-based, doxorubicin co-treatment, pilot screen (AID 601;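 active means viability loss from added drug above about 55%, and viability with drug at most 40%, in both replicates, limit read from the data, passing the limit was not always enough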). Particulars: CellTiter-Glo, 72 h, at 10 µM; for differential viability (reversal): stronger effect = higher value.
A short description of test [5]: yeast transport mutant growth inhibition pilot in 384-well plates, post-Golgi transport modulator project (AID 636; in the data active means inhibition above about 31%). Particulars: absorbance 615 nm, about 18 h, stronger effect = higher value.
Test [6] can be described thus: growth suppression of yeast trafficking mutant, preliminary HTS, modulators of trafficking downstream of Golgi apparatus project, 1536-format plate, OD 615 nm (AID 637; in the data active means inhibition above about 30%). Particulars: yeast transport mutant growth, absorbance 615 nm, 18 h; stronger effect = higher value.
Setting [7] is: H69AR cells + 2 uM doxorubicin, measured here: viability with 2 uM doxorubicin, stronger effect = lower value.
Setting [8] is: H69AR cells, compound alone cytotoxicity.

Activity calls are given as the source filed them.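 How the source made its calls, unless noted: active means viability at or below 30% in both replicate assays; inconclusive means viability at or below 30% in just one of the two assays; inactive means the rest.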

Turning to `CC(CCc1ccccc1)NC(=O)CSc1nc(N)cc(N)n1` (centres undefined), the viability in test [1] is 114% (inactive); in test [2], 96.6% (inactive); in test [3], 94.7% (inactive); in test [4] (setting [7]), 90%; in test [4] (setting [8]) it was 94.7%. Also, the differential viability (reversal) in test [4] (H69AR cells + 2 uM doxorubicin) was 4.75% (inactive). Moreover, the figures for the inhibition in test [5] and in test [6] were -0.68% (inactive) and -1.45% (inactive), respectively.
Take `CNC(=O)c1ccc2nc(NC(C)=O)sc2c1`: the viability is 110% (inactive) in test [1]; 102% (inactive) in test [2]; 99.9% (inactive) in test [3]; 90.4% in test [4] (setting [7]); 99.9% in test [4] (setting [8]). Further, the differential viability (reversal) in test [4] (H69AR cells + 2 uM doxorubicin) was 9.57% (inactive). Further, the inhibition is -7.2% (inactive) in test [5] and -0.36% (inactive) in test [6].
Take `CN(C)CCCOC(=O)CCc1ccccc1`: the viability in test [1] is 95% (inactive); in test [2] it was 126% (inactive); in test [3] it was 96.3% (inactive); in test [4] (setting [7]) it was 93.9%; in test [4] (setting [8]) it was 96.3%. Also, in test [4] (H69AR cells + 2 uM doxorubicin), the differential viability (reversal) is 2.46% (inactive). The inhibition in test [5] is -4.73% (inactive); in test [6] it was -7.09% (inactive).
As for `CCCC1c2ccc(C)n2CCN1C(=O)Nc1ccccc1Cl` (centres undefined), the viability is 92% (inactive) in test [1]; 92.2% (inactive) in test [2]; 93.5% (inactive) in test [3]; 86.6% in test [4] (setting [7]); 93.5% in test [4] (setting [8]). The differential viability (reversal) in test [4] (H69AR cells + 2 uM doxorubicin) is 6.95% (inactive). The inhibition in test [5] was 2.73% (inactive); in test [6], 8.2% (inactive).
In the case of `CCOCCn1c(CN2CCC(Cc3ccccc3)CC2)nc2c1c(=O)n(C)c(=O)n2C`, the viability is 61% (inactive) in test [1]; 89.7% (inactive) in test [2]; 87.7% (inactive) in test [3]; 58% in test [4] (setting [7]); 87.7% in test [4] (setting [8]). Besides, the differential viability (reversal) in test [4] (H69AR cells + 2 uM doxorubicin) was 29.8% (inactive). Moreover, the inhibition is -8.22% (inactive) in test [5] and 3.55% (inactive) in test [6].
`CC(=O)Nc1cc(NC(C)=O)cc(C(=O)OCC(=O)N2CC(C)OC(C)C2)c1` (centres undefined): the viability is 94% (inactive) in test [1]; 99.9% (inactive) in test [2]; 102% (inactive) in test [3]; 94.1% in test [4] (setting [7]); 102% in test [4] (setting [8]). Besides, in test [4] (H69AR cells + 2 uM doxorubicin), the differential viability (reversal) was 8.29% (inactive). Besides, the figures for the inhibition in test [5] and in test [6] were -6.62% (inactive) and -3.64% (inactive), respectively.
Consider `CCc1ccc(NC(=O)CS(=O)CC(=O)NC(C)CCc2ccco2)cc1` (centres undefined), for which the viability in test [1] was 120% (inactive); in test [2], 93.1% (inactive); in test [3] it was 106% (inactive); in test [4] (setting [7]) it was 94.3%; in test [4] (setting [8]), 106%. Besides, in test [4] (H69AR cells + 2 uM doxorubicin), the differential viability (reversal) is 11.5% (inactive). The inhibition in test [5] is -1.56% (inactive); in test [6], -4.59% (inactive).
With `CCCNC(=O)NS(=O)(=O)c1ccc(Cl)cc1`, the viability in test [1] is 124% (inactive); in test [2], 85% (inactive); in test [3], 97.5% (inactive); in test [4] (setting [7]), 87.1%; in test [4] (setting [8]) it was 97.5%. In addition, the differential viability (reversal) in test [4] (H69AR cells + 2 uM doxorubicin) is 10.4% (inactive). Also, the results for the inhibition in test [5] and in test [6] were -1.17% (inactive) and 0.83% (inactive), respectively.
In the case of `Cc1ccc(-c2nnc(SCC(=O)N3c4ccccc4NC(=O)C3(C)C)n2N)cc1`, the viability was 65% (inactive) in test [1]; 105% (inactive) in test [2]; 98% (inactive) in test [3]; 91.5% in test [4] (setting [7]); 98% in test [4] (setting [8]). Also, in test [4] (H69AR cells + 2 uM doxorubicin), the differential viability (reversal) was 6.49% (inactive). Moreover, the results for the inhibition in test [5] and in test [6] were -3.38% (inactive) and 0.36% (inactive), respectively.
For the molecule `Cc1nn(-c2nc3ccccc3[nH]2)c(N)c1-c1ccccc1`, the viability was 97% (inactive) in test [1]; 62.5% (inactive) in test [2]; 41.3% (active) in test [3]; 68.9% in test [4] (setting [7]); 41.3% in test [4] (setting [8]). For the same molecule, the differential viability (reversal) in test [4] (H69AR cells + 2 uM doxorubicin) is -27.6% (inactive). The inhibition is 11.6% (inactive) in test [5] and 2.7% (inactive) in test [6].
`c1cc2c(cc1C1CCCN1)OCCCO2` (centres undefined): the viability was 103% (inactive) in test [1]; 113% (inactive) in test [2]; 91.6% (inactive) in test [3]; 99.5% in test [4] (setting [7]); 91.6% in test [4] (setting [8]). For the same molecule, the differential viability (reversal) in test [4] (H69AR cells + 2 uM doxorubicin) was -7.94% (inactive). Besides, the inhibition is -5.21% (inactive) in test [5] and 2% (inactive) in test [6].
On to `CCOc1ccc(S(=O)(=O)Nc2ccc(Cl)cn2)c(C)c1C`, for which the viability in test [1] was 121% (inactive); in test [2], 91% (inactive); in test [3], 87.6% (inactive); in test [4] (setting [7]), 90.4%; in test [4] (setting [8]) it was 87.6%. For the same molecule, the differential viability (reversal) in test [4] (H69AR cells + 2 uM doxorubicin) is -2.8% (inactive). The inhibition in test [5] was -5.06% (inactive); in test [6] it was 4.43% (inactive).
`O=C(NCC1CCCO1)c1ccc(C(=O)NCC2CCCO2)cc1` (centres undefined): the viability in test [1] is 97% (inactive); in test [2], 108% (inactive); in test [3] it was 113% (inactive); in test [4] (setting [7]) it was 101%; in test [4] (setting [8]), 113%. For the same molecule, the differential viability (reversal) in test [4] (H69AR cells + 2 uM doxorubicin) was 11.3% (inactive). Also, the inhibition was -6.76% (inactive) in test [5] and -4% (inactive) in test [6].
Turning to `COc1cccc(-c2nnn(CC(=O)O)n2)c1`, the viability in test [1] was 149% (inactive); in test [2], 100% (inactive); in test [3] it was 91% (inactive); in test [4] (setting [7]), 89.3%; in test [4] (setting [8]) it was 91%. Further, in test [4] (H69AR cells + 2 uM doxorubicin), the differential viability (reversal) was 1.7% (inactive). The results for the inhibition in test [5] and in test [6] were -1.43% (inactive) and 1.97% (inactive), respectively.
For `CC1=Nn2c(nnc2-c2ccccc2)SC1`, the viability in test [1] was 96% (inactive); in test [2], 105% (inactive); in test [3], 95.2% (inactive); in test [4] (setting [7]), 77.7%; in test [4] (setting [8]), 95.2%. For the same molecule, in test [4] (H69AR cells + 2 uM doxorubicin), the differential viability (reversal) was 17.6% (inactive). In addition, the inhibition in test [5] was -0.93% (inactive); in test [6], 0% (inactive).
For the molecule `CC(=O)Nc1nc(C)c(-c2csc(Nc3ccc(O)cc3)n2)s1`, the viability is 114% (inactive) in test [1]; 19.7% (active) in test [2]; 13.3% (active) in test [3]; 18.6% in test [4] (setting [7]); 13.3% in test [4] (setting [8]). In addition, the differential viability (reversal) in test [4] (H69AR cells + 2 uM doxorubicin) was -5.39% (inactive). Besides, the inhibition is -3.95% (inactive) in test [5] and -6.13% (inactive) in test [6].
For `O=C(Nc1cc(C(F)(F)F)ccc1N1CCCC1)c1ccc2c(c1)OCO2`, the viability was 72% (inactive) in test [1]; 92.9% (inactive) in test [2]; 98% (inactive) in test [3]; 97.1% in test [4] (setting [7]); 98% in test [4] (setting [8]). In addition, in test [4] (H69AR cells + 2 uM doxorubicin), the differential viability (reversal) is 0.92% (inactive). The inhibition was -6.99% (inactive) in test [5] and -5.09% (inactive) in test [6].
As to `CCOc1ccc(N2CC(C(=O)NCCc3ccc(OC)c(OC)c3)CC2=O)cc1` (centres undefined), the viability in test [1] was 108% (inactive); in test [2], 97.6% (inactive); in test [3], 94.5% (inactive); in test [4] (setting [7]), 91.4%; in test [4] (setting [8]) it was 94.5%. The differential viability (reversal) in test [4] (H69AR cells + 2 uM doxorubicin) was 3.03% (inactive). The inhibition in test [5] was -11% (inactive); in test [6] it was 2.26% (inactive).

For orientation: viability means a read-out of living cells in per cent, often relative to untreated cells. The inhibition is the relative decrease from the control value, in per cent.
